High-throughput results from PubChem BioAssay.
HDAC3 inh: HDAC3 deacetylase inhibitors, primary screen, biochemical, fluorescence, cell-free homogeneous. recombinant HDAC3, fluorogenic peptide/trypsin coupled. inhibition, % at 8.3 µM. 320,000 tested, 0.15% active. AID 2718, 2010; in the data active = inhibition above about 26%, passing the limit was not always enough; inconclusive = no clear call, values can overlap the other calls
UCH37 inh: inhibitors of human UCH37 deubiquitinase, primary screen, biochemical, Ub-AMC cleavage, fluorescence; Ubiquitin carboxyl-terminal hydrolase isozyme L5 (Homo sapiens), Q9Y5K5; purified proteasome/UCH37; inhibition, % (no concentration beside the values); 330,000 tested, 0.33% active;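 active = mean inhibition over replicate wells above about 20%, limit read from the data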
Target sequence (Q9Y5K5 whole entry, looked up): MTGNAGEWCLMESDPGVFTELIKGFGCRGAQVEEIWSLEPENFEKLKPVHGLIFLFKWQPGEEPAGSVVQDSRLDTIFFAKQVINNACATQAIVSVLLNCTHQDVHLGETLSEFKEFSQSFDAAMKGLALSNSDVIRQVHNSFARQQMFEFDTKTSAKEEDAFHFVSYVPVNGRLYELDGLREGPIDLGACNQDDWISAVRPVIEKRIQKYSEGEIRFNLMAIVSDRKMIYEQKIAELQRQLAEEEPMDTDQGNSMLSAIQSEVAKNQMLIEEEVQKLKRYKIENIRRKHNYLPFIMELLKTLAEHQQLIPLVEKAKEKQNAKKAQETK
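Test system – human UCH37 enzyme supplied as purified proteasome complex · Incubation – 30 min preincubation with enzyme, 25 min cleavage at room temperature · Detection – AMC fluorescence from Ub-AMC cleavage, excitation 355 nm, emission 460 nm · Benchmarks – no-proteasome wells (full inhibition) and compound-free wells (no inhibition)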
FAS-TE inh: FAS thioesterase domain inhibitors, primary screen, biochemical, fluorescence intensity, uHTS; recombinant FAS-TE, OMFH fluorogenic substrate, fluorescence endpoint; inhibition, % at 15 µM; 360,000 tested, 0.67% active; Fatty acid synthase (Homo sapiens), P49327; AID 602261, 2012;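 active = compounds whose normalised, plate-corrected inhibition of enzyme fluorescence in the single-dose primary screen is 50% or more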
PfM18AAP inh: PfM18AAP inhibitors, malaria aminopeptidase, primary screen, biochemical, QFRET, recombinant enzyme; inhibition, % at 7.35 µM; AID 1822, 2009; 290,000 tested, 1.2% active; H-Glu-NHMec fluorogenic cleavage;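 active = inhibition above the campaign mean inhibition over all tested compounds plus 3 SD, cut at about 28% in these data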
ALR H2O2 inh: inhibitors of human ALR sulfhydryl oxidase, primary screen, biochemical, H2O2 detection, HRP-luminol luminescence, single point. 290,000 tested, 3.8% active. FAD-linked sulfhydryl oxidase ALR (Homo sapiens), P55789. AID 485317, 2010. inhibition, % (test concentration not listed). purified ALR, DTT oxidation;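 active = mean replicate inhibition above about 79%, with every replicate also reaching it, limit read from the data; inconclusive = only one of the two criteria met; inactive = mean below limit and not every replicate reaching it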
Target sequence (P55789 whole entry, looked up): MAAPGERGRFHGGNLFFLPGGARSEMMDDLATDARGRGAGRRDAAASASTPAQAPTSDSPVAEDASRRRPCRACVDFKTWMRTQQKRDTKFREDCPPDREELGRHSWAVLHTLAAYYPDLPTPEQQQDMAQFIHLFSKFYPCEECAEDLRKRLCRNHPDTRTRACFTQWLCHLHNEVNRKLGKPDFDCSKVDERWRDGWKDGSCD
Rtt109 Vps75: inhibitors of C. albicans Rtt109/Vps75 HAT, primary screen, biochemical, ThioGlo CoA-SH fluorescence, plate reader; AID 540336, 2011; inhibition, % at 34.9 µM; Histone acetyltransferase RTT109 (Candida albicans (strain SC5314 / ATCC MYA-2876)), …; purified Rtt109/Vps75, 4 h; 330,000 tested, 0.16% active;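 active = inhibition of at least 50% in every replicate; inconclusive = best replicate reaches 50% inhibition but some replicates fall short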
Numbers stand for hits; 0 = inactive; ? = inconclusive; - = no result given. Sampled rows, rich in hits. Any-hit rate of the full collection: about 4.6%.

SMILES	HDAC3 inh	UCH37 inh	FAS-TE inh	PfM18AAP inh	ALR H2O2 inh	Rtt109 Vps75
Cc1cccn2cc(-c3cccc(S(=O)(=O)N4CCOCC4)c3)nc12	0	0	0	0	96	0
COc1ccc(N2CCN(S(=O)(=O)c3cccc4cccnc34)CC2)cc1	0	0	0	0	78	0
CCOC(=O)c1ccc(N=C2C(=S)N(c3ccc(C(=O)OCC)cc3)C(=N)N2/N=C/c2ccccc2)cc1	0	-	0	0	0	63.7
Cc1cc(NS(=O)(=O)c2ccc(NC(=O)CCCOc3ccccc3C)cc2)nc(C)n1	0	0	0	0	99	0
CCn1c2ccccc2c2cc(/C=N/n3cn[nH]c3=S)ccc21	0	-	0	0	98.4	0
Cc1cccc(C(=O)ON=C2CC3CCC2(C)C3(C)C)c1 (centres undefined)	-	0	-	-	-	-
COc1ccc(-c2csc(N3C(=N)SCC3=O)n2)cc1	0	0	0	0	0	0
Nc1ccc(Nc2ccncc2[N+](=O)[O-])cc1	0	0	0	0	-	50
CN1C(=O)/C(=C/c2ccc(O)c([N+](=O)[O-])c2)NC1=S	0	0	0	0	0	0
Cc1nnc(SCc2ccccc2)[nH]c1=O	0	0	0	0	0	0
CN(C)S(=O)(=O)c1ccc(N2CCCC2)c(C(=O)OCC(=O)NC2(C#N)CCCCC2)c1	0	0	0	-	0	0
Oc1ccc(-c2n[nH]c(=S)n2-c2ccc3c(c2)OCCO3)c(O)c1	0	0	0	0	86	0
COc1cc(C=NNc2nncn2N)ccc1OC(C)=O	-	0	-	-	-	-
CC(=NOC(=O)c1ccccc1Br)c1ccc(C)cc1	-	0	-	-	-	-
O=C(NN=Cc1ccc(O)cc1)c1nc(-c2ccccc2)n(-c2ccccc2)n1	-	0	-	-	-	-
Cc1cccc(C2CN(C)CCc3c2cc(O)c(O)c3Cl)c1 (centres undefined)	0	0	0	-	98	0
COc1ccc(N=c2sc3ccccc3n2C)cc1	0	0	0	0	98	0
N#CCC(=O)N/N=C/c1ccc(OCc2ccccc2)cc1	0	-	0	30	0	0
Cc1ccc(SCc2cc(=O)[nH]c(N=C(N)Nc3cccc4ccccc34)n2)cc1	-	0	-	-	-	-
CCOC(=O)c1nn(-c2ccc(C)c(C)c2)cc1O	0	0	0	0	97	0
CCNC(=S)NN=Cc1ccc(C(=O)O)cc1	-	0	-	-	-	-
CCOC(=O)c1ccccc1NC(=O)COc1ccccc1	0	0	0	0	97	0
O=C1Nc2cc(C(=O)NCCCN3CCCC3)ccc2S/C1=C\c1ccccc1	0	0	0	0	0	73
Cc1ccc(S(=O)(=O)Nc2ccc(Nc3ccccc3)cc2)cc1	0	0	0	0	99.0	0
CN(C)S(=O)(=O)c1ccc(C(=O)Nc2nnc(SCC(=O)NCC3CCCO3)s2)cc1 (centres undefined)	0	0	0	0	94	0
SMILES	HDAC3 inh	UCH37 inh	FAS-TE inh	PfM18AAP inh	ALR H2O2 inh	Rtt109 Vps75
COc1ccc(NC(C)C(=O)NN=Cc2ccccc2OCc2ccc(Br)cc2)cc1 (centres undefined)	-	0	-	-	-	-
COC(=O)CSC1=C(C#N)C(=O)NC(c2ccccc2)S1 (centres undefined)	0	0	0	0	-	0
O=C(NCCNC(=O)c1ccccn1)c1ccccc1	0	0	0	0	94.8	0
Cc1ccc(NC(=O)CCC(=O)NN=C/C=C/c2ccccc2)cc1	-	0	-	-	-	-
COc1cccc(C=NNC(=O)CC(=O)NCCc2ccc(OC)c(OC)c2)c1	-	0	-	-	-	-
O=C(Nc1cccc(NC(=O)c2cc([N+](=O)[O-])ccc2Cl)n1)c1cc([N+](=O)[O-])ccc1Cl	0	0	56.6	-	0	0
CC(=O)ON=C(c1nonc1N)N(C)C	-	0	-	-	-	-
Cc1cccn2c(C=NOCc3cccc(F)c3)c(-c3ccc(Cl)cc3)nc12	-	0	-	-	-	-
O=C(c1ccoc1)N1CCC2(CC1)Oc1ccc(F)cc1C(=O)C21CC(c2ccccc2)=NO1 (centres undefined)	0	0	0	-	0	0
COc1ccc(NC(=O)CSc2ccc3c(c2)OCCO3)cc1	0	0	0	-	98	0
O=S(=O)(Nc1ccc(O)cc1)c1cccc2cccnc12	0	0	0	0	101	0
COc1cc(OC)cc(C(=O)NC(=S)NNC(=O)[C@H]2C[C@@H]2c2ccccc2)c1	0	0	0	0	99	0
Cc1ccc(NC2=CC(=O)CC(C)(C)C2)cc1F	0	0	0	0	0	0
O=C(CC(SCCO)c1ccc2c(c1)OCO2)c1ccco1 (centres undefined)	0	0	0	0	97	0
O=C(COc1cccc(Br)c1)NN=CC(=O)c1ccccc1	-	0	-	-	-	-
O=c1[nH]c(S)c(/C=C2\C=Nc3ccccc32)s1	0	0	0	0	99	-
O=C(NCCc1ccccc1)C(=O)N/N=C/c1ccc2c(c1)OCO2	0	-	0	0	0	0
Cc1cc(S(=O)(=O)N2CCN(c3ccccc3O)CC2)c(C)s1	0	0	0	0	98.1	0
CCCN1C(=O)S/C(=C\c2ccc(N3CCOCC3)cc2C)C1=O	-	-	-	0	-	-
COc1ccc(C=NNC(=O)Cn2cnc3c2c(=O)n(C)c(=O)n3C)c(OC)c1OC	-	0	-	-	-	-
O=S(=O)(c1ccc(NC(=S)NN=Cc2cccc(Oc3ccccc3)c2)cc1)N1CCOCC1	-	0	-	-	-	-
CN(Cc1c(C(=O)NN=Cc2cccs2)nnn1-c1nonc1N)c1ccccc1	-	0	-	-	-	-
CCC(=NNC(=O)CNc1ccc(Cl)cc1C)c1ccccc1	-	0	-	-	-	-
CCC(=O)c1ccc(OCC(O)CN2CCN(c3ccc(F)cc3)CC2)cc1 (centres undefined)	0	0	0	0	0	0
O=[N+]([O-])c1ccc(-c2ccc(C=Nc3c(-c4ccco4)nc4ccccn34)o2)c(Cl)c1	-	0	-	-	-	-
SMILES	HDAC3 inh	UCH37 inh	FAS-TE inh	PfM18AAP inh	ALR H2O2 inh	Rtt109 Vps75
O=C(CNc1ccccc1F)NN=CC1CC=CCC1 (centres undefined)	-	0	-	-	-	-
CCOc1ccc(-c2csc(NNC3=NCCCCC3)n2)cc1	?	0	0	0	99	0
CC(=NNC=O)c1ccncc1	-	0	-	-	-	-
O=S(=O)(c1ccccc1)c1ccccc1C=NO	-	0	-	-	-	-
COc1ccc(NC(=O)CSc2nc(O)cc(=O)n2C)cc1	0	0	0	0	99.2	0
CCOc1ccc(/C=N/n2cc(-c3ccccc3)[nH]c2=S)cc1	0	-	0	54	0	0
